These results are taken from ChEMBL document CHEMBL1817572, “New, potent, selective, and short-acting peptidic V1a receptor agonists” (J Med Chem, 2011).

The target in experiment [1] is T1, Vasopressin V2 receptor (Homo sapiens, UniProt P30518). Briefly: Agonist activity at recombinant human vasopressin V2 receptor expressed in HEK293 cells by luciferase reporter gene assay. The experiment is classed as functional, cell-based. As to conditions: read-out: EC50. On the technique in general: A reporter such as luciferase makes a cellular process visible.

Experiment [2] deals with T1, Vasopressin V2 receptor. Briefly: Partial agonist activity at recombinant human vasopressin V2 receptor expressed in HEK293 cells by luciferase reporter gene assay. The experiment is classed as functional, cell-based. The essentials:
(§1)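 Same luciferase reporter systems (OT in stable CHO-K1, V1b in stable Flp-In-293, each with transient NFAT-luciferase; V1a in HEK293 with NFAT-luciferase, V2 in HEK293 with CRE-luciferase). Peptides added for 5 h at 37 °C two days post-transfection, luminescence read. Partial agonism means efficacy <70%.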

Experiment [3] concerns Rattus norvegicus. Briefly: Vasoconstriction in Wistar rat assessed as assessed as decay in vasopressive duration of action at 0.2 nmol/kg, iv bolus measured over 10 sec interval. The experiment is classed as functional.
The target of a further experiment is T2, Vasopressin V1b receptor (Homo sapiens, UniProt P47901).
T2 sequence (P47901 whole entry): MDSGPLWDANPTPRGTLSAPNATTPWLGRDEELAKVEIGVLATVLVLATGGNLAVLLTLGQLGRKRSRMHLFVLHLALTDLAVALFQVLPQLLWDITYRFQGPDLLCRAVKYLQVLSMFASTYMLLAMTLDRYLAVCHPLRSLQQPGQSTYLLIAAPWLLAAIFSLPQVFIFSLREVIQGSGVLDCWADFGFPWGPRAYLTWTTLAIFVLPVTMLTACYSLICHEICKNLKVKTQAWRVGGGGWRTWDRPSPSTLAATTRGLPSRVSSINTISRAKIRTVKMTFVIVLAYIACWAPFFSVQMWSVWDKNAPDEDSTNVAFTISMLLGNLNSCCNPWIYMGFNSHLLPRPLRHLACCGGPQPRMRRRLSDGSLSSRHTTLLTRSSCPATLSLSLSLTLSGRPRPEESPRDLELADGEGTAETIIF
Briefly: Agonist activity at recombinant human vasopressin V1b receptor expressed in Flp-In-293 cells by luciferase reporter gene assay. The experiment is classed as functional, cell-based. Particulars: read-out: EC50. The essentials: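 Reporter gene assays in HEK293 cells transiently cotransfected with V1a (human or rat) or human V2 receptor vector plus NFAT-luciferase (V1a) or CRE-luciferase (V2) reporter; V1b in Flp-In-293 stably expressing receptor, OT in CHO-K1 stably expressing receptor, both transiently transfected with NFAT-luciferase. Two days post-transfection, peptides added for 5 h at 37 °C, lysis with luciferin, luminescence read.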

In experiment [4] the target is Vasopressin V1a receptor (Rattus norvegicus, UniProt P30560). Briefly: Agonist activity at recombinant rat vasopressin V1a receptor expressed in HEK293 cells by luciferase reporter gene assay. The experiment is classed as functional, cell-based. Particulars: read-out: EC50.
Experiment [5] concerns the target Vasopressin V1a/V2 (Homo sapiens) (UniProt P30518+P37288). Briefly: Selectivity ratio of EC50 for human vasopressin V2 receptor to EC50 for human vasopressin V1a receptor.
The species named for experiment [6] is Homo sapiens. Briefly: Selectivity ratio of EC50 for human vasopressin V1b receptor to EC50 for human vasopressin V1a receptor.
The target of a further experiment is T3, Oxytocin receptor (Homo sapiens, UniProt P30559).
T3 sequence (P30559 whole entry): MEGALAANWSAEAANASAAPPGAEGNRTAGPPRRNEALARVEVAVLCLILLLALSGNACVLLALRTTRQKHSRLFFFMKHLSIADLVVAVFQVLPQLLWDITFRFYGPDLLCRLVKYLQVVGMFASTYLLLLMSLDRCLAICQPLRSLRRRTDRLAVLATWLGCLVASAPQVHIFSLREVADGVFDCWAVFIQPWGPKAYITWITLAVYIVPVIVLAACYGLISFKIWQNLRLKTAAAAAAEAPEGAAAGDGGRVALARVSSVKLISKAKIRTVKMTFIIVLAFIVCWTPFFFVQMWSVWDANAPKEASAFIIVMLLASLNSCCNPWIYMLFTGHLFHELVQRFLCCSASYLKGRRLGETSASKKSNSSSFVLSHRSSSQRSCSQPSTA
Nature of the experiment: Agonist activity at human OT receptor expressed in CHO-K1 cells by luciferase reporter gene assay. The experiment is classed as functional, cell-based.

Experiment [7] deals with T4, Vasopressin V1a receptor (Homo sapiens, UniProt P37288). Briefly: Agonist activity at recombinant human vasopressin V1a receptor expressed in HEK293 cells by luciferase reporter gene assay. The experiment is classed as functional, cell-based. Particulars: read-out: EC50.
Target sequence in this assay (P37288 whole entry): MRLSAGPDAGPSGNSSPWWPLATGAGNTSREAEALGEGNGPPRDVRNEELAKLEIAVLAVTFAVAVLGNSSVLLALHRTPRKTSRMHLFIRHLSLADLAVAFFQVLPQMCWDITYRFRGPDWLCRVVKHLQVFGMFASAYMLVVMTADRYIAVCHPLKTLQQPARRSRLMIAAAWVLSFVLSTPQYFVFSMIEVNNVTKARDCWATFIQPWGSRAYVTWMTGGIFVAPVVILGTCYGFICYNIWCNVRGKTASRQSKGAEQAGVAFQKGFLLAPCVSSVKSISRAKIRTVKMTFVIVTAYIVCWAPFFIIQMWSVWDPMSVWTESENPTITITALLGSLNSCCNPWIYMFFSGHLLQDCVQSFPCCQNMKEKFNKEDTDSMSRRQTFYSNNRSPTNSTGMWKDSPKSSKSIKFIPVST
The species entered for experiment [8] is Homo sapiens. Nature of the experiment: Selectivity ratio of EC50 for human oxytocin receptor to EC50 for human vasopressin V1a receptor.
The target in experiment [9] is T5, Vasopressin V1b receptor (Homo sapiens) (UniProt P47901).
T5 sequence (whole entry): T2 sequence (P47901 whole entry)
Nature of the experiment: Partial agonist activity at recombinant human vasopressin V1b receptor expressed in Flp-In-293 cells by luciferase reporter gene assay. The experiment is classed as functional, cell-based. The essentials:
as §1

For experiment [10], the system named is Rattus norvegicus. Nature of the experiment: Vasoconstriction in Wistar rat assessed as assessed as decay in vasopressive duration of action at 60 nmol/kg, iv bolus measured over 10 sec interval. The experiment is classed as functional. The essentials: (§2)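 Fasted male Wistar rats (206–340 g) under isoflurane, then thiobutabarbital 150 mg/kg ip, ventilated, 37–38 °C, with carotid pressure and jugular dosing. Dibenamine 1.8 mg/rat iv pretreatment. Sequence: iv boluses (0.5 mL/kg) of heparinized vehicle, then two reference doses of 0.1 nmol/kg, then two test doses; one matches the reference diastolic pressure rise. Relative duration = reference decay rate / test decay rate; mean ± SEM.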

For experiment [11], the target named is T4, Vasopressin V1a receptor. Briefly: Partial agonist activity at recombinant human vasopressin V1a receptor expressed in HEK293 cells by luciferase reporter gene assay. The experiment is classed as functional, cell-based. Summed up: as §1
Target sequence in this assay (P37288 whole entry, looked up): as the sequence (P37288 whole entry) above
For experiment [12], the system named is Rattus norvegicus. Briefly: Vasoconstriction in Wistar rat assessed as assessed as decay in vasopressive duration of action at 0.6 nmol/kg, iv bolus measured over 10 sec interval. The experiment is classed as functional. The essentials:
as §2

Structures are written as SMILES. Numbered stars: 1 amine (or outer) side, 2 acyl side, 3 side chain; on linkers, the order of the positions; unused ones are H or OH. Bridge positions count the residues as written; N and C are the ends. Square brackets hold non-standard residues; d marks the D form. Peptide text beside a SMILES is read from it. Orn(iPr) = CC(C)NCCC[C@H](N)C(=O)O; X1 = CCNCCC[C@H](N[*:1])C(=O)[*:2]; 2Thi = N[C@@H](Cc1cccs1)C(=O)O; Cha = N[C@@H](CC1CCCCC1)C(=O)O Some results are limits rather than exact numbers.

Chain of Vasopressin V1a receptor (Rattus norvegicus, UniProt P30560) (P30560 whole entry): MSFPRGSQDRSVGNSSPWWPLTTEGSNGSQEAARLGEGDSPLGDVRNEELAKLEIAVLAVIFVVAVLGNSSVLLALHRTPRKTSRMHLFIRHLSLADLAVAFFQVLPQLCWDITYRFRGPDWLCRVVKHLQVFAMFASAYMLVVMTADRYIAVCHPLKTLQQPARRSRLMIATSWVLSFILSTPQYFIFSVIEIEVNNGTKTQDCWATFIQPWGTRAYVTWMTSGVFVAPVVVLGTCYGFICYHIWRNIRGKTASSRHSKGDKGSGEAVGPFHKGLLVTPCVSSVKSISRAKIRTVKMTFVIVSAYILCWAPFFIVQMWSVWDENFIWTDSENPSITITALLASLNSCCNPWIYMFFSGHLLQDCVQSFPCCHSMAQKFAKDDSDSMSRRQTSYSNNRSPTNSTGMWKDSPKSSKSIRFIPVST
T1 sequence (P30518 whole entry): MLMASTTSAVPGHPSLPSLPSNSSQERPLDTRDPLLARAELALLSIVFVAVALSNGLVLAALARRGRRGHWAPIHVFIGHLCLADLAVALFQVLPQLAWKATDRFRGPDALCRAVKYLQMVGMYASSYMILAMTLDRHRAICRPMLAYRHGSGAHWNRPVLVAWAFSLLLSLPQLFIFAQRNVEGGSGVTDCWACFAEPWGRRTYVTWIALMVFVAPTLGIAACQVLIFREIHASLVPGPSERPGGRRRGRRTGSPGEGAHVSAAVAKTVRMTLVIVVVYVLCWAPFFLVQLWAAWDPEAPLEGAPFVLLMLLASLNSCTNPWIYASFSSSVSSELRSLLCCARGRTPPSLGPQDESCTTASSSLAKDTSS
Chain of Vasopressin V1a/V2 (Homo sapiens) (P30518 whole entry, looked up): as the sequence (P30518 whole entry) above
Chain of Vasopressin V1a/V2 (Homo sapiens) (P37288 whole entry, looked up): as the sequence (P37288 whole entry) above

Take `CCNCCC[C@H](NC(=O)[C@@H]1CCCN1C(=O)[C@@H]1CSSC[C@H](N)C(=O)N[C@@H](Cc2ccccc2)C(=O)N[C@@H]([C@@H](C)CC)C(=O)N[C@@H](CCC(N)=O)C(=O)N[C@@H](CC(N)=O)C(=O)N1)C(=O)NCC(N)=O` (H-CFIQNCP[X1]G-NH2; disulfide 1-6): the EC50 was 260 nM on Vasopressin V2 receptor [1]; 32 nM on Vasopressin V1b receptor; 0.16 nM at Vasopressin V1a receptor [4]; 32 nM at Oxytocin receptor (read-out: EC50); 0.57 nM on Vasopressin V1a receptor [7]. Also, the Efficacy (at Vasopressin V2 receptor [2]; in [9]) was less than 70% throughout. Besides, the Time in the experiment on Rattus norvegicus [3] is 2.1 min. In addition, the Ratio EC50 in experiment [5] is 450; in the experiment filed under Homo sapiens [6], 56; in the experiment filed under Homo sapiens [8], 56.

For the molecule `CC[C@H](C)[C@@H]1NC(=O)[C@H](CC2CCCCC2)NC(=O)[C@@H](N)CSSC[C@@H](C(=O)N2CCC[C@H]2C(=O)N[C@@H](CCCNC(C)C)C(=O)NCC(N)=O)NC(=O)[C@H](CC(N)=O)NC(=O)[C@H](CC(N)=O)NC1=O` (H-C[Cha]INNCP[Orn(iPr)]G-NH2; disulfide 1-6), the EC50 on Vasopressin V2 receptor [1] is 970 nM; at Vasopressin V1b receptor, 110 nM; on Vasopressin V1a receptor [4], 57 nM; at Oxytocin receptor (cho-k1, read-out: EC50), greater than 10000 nM; on Oxytocin receptor (read-out: pEC50 (converted)), greater than 10000 nM; at Vasopressin V1a receptor [7], 1.4 nM. Also, the Time in the experiment with Rattus norvegicus [10] turned out to be 4.1 unitless ratio. The Ratio EC50 was 690 in experiment [5], 78 in the experiment filed under Homo sapiens [6] and greater than 7100 in the experiment filed under Homo sapiens [8].

`CC[C@H](C)[C@@H]1NC(=O)[C@H](Cc2ccccc2)NC(=O)[C@@H](N)CSSC[C@@H](C(=O)N2CCC[C@H]2C(=O)N[C@@H](CCCNC(C)C)C(=O)NCC(N)=O)NC(=O)[C@H](CC(N)=O)NC(=O)[C@H](CCC(N)=O)NC1=O` (H-CFIQNCP[Orn(iPr)]G-NH2; disulfide 1-6): the Efficacy on Vasopressin V1a receptor [11] and at Vasopressin V2 receptor [2] was less than 70% each time. Besides, the EC50 on Vasopressin V2 receptor [1] came out at 290 nM; at Vasopressin V1b receptor, 44 nM; on Vasopressin V1a receptor [4] it was 0.13 nM; at Oxytocin receptor (read-out: EC50) it was 33 nM; on Vasopressin V1a receptor [7], 0.38 nM. Moreover, the Time with Rattus norvegicus [3] is 2.3 min. Besides, the Ratio EC50 in [5] worked out at 760; in the experiment filed under Homo sapiens [6], 110; in the experiment listed under Homo sapiens [8], 86.

For the molecule `CC[C@H](C)[C@@H]1NC(=O)[C@H](Cc2cccs2)NC(=O)[C@@H](N)CSSC[C@@H](C(=O)N2CCC[C@H]2C(=O)N[C@@H](CCCNC(C)C)C(=O)NCC(N)=O)NC(=O)[C@H](CC(N)=O)NC(=O)[C@H](CCC(N)=O)NC1=O` (H-C[2Thi]IQNCP[Orn(iPr)]G-NH2; disulfide 1-6), the EC50 stood at 390 nM at Vasopressin V2 receptor [1]; 370 nM on Vasopressin V1b receptor; 0.32 nM at Vasopressin V1a receptor [4]; 110 nM on Oxytocin receptor (read-out: EC50); 0.69 nM at Vasopressin V1a receptor [7]. Moreover, the Efficacy at Vasopressin V2 receptor [2] was less than 70%. In addition, the Ratio EC50 in experiment [5] worked out at 560; in the experiment filed under Homo sapiens [6], 530; in the experiment listed under Homo sapiens [8] it was 150. Also, the Time in the experiment on Rattus norvegicus [12] amounted to 2.7 unitless ratio.
